# Laboratory results reported in ChEMBL document CHEMBL2203189, “Synthesis and pharmacology of 1-alkyl-3-(1-naphthoyl)indoles: steric and electronic effects of 4- and 8-halogenated naphthoyl substituents” (Bioorg Med Chem, 2012).
# pKi: −log10 of the molar value. Calls of active or inactive are those of the source.
# Tests used:
# Cannabinoid receptor 1 [1] = target: T1, Cannabinoid receptor 1 (Homo sapiens, UniProt P21554); test: Displacement of [3H]CP55940 from human CB1 receptor expressed in HEK293 cells after 1 hr by liquid scintillation spectrophotometry; type: cell-based
# Summary of the method: (§1)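 Membranes (50 µg) from HEK-293 cells stably expressing human CB1, cultured in DMEM/10% FBS. Incubated with 0.5 nM [3H]CP55,940 and test compound at 1 nM–10 µM in buffer with BSA (5 mg/mL), 1 h at 30 °C. Nonspecific binding defined with excess unlabelled CP55,940. Filtered through GF/B, then scintillation counting.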
# Cannabinoid receptor 2 = Cannabinoid receptor 2 (Homo sapiens, UniProt P34972); test: Displacement of [3H]CP55940 from human CB2 receptor expressed in CHO cells after 1 hr by liquid scintillation spectrophotometry; type: cell-based
# Summary of the method: as §1, with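 “CHO” for “HEK-293”, “CB2,” for “CB1,”, “fetal calf serum.” for “FBS.”, “µM” for “µM in buffer”, “GF/B filtration,” for “Filtered through GF/B,”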
# Homo sapiens = organism: Homo sapiens; test: Selectivity ratio of Ki for human CB1 receptor to Ki for human CB2 receptor
# Mus musculus [2] = test: Locomotor activity in Harlan ICR mouse assessed as inhibition of activity level at 83 umol/kg, iv from 5 to 15 mins by spontaneous locomotor activity test relative to vehicle treated control; type: functional
# Summary of the method: (§2)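 Male ICR mice, n = 6 per dose, single probe dose iv in emulphor–ethanol–saline 1:1:18. Photocell beam interruptions recorded over 10 min, at 5–15 min after dosing. Result given as % inhibition relative to the vehicle group.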
# Mus musculus [3] = test: Antinociceptive activity in Harlan ICR mouse assessed as latency to heat-induced tail flicking at 83 umol/kg, iv at 20 mins relative to control; type: functional
# Mus musculus [4] = test: Hypothermic activity in Harlan ICR mouse assessed as change in rectal temperature at 83 umol/kg, iv at 30 mins; type: functional
# Summary of the method: (§3)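 Male ICR mice, n = 6 per dose. Single probe dose iv in emulphor–ethanol–saline 1:1:18. Rectal temperature taken with a thermistor probe at 25 mm depth before dosing and at 30 min. Result given as change from pre-injection value (°C).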
# Mus musculus [5] = test: Induction of catalepsy in Harlan ICR mouse at 83 umol/kg, iv at 40 mins measured for 5 mins by ring immobility test; type: functional
# Summary of the method: (§4)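 Male ICR mice given a single iv probe dose in emulphor–ethanol–saline 1:1:18. At 40 min placed on a 5.5 cm ring raised 16 cm and observed for 5 min by blinded raters. Up to 5 escapes allowed; mice escaping before 2.5 min excluded. Immobility index = time motionless / 300 s × 100.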
# Mus musculus [6] = test: Locomotor activity in Harlan ICR mouse assessed as inhibition of activity level at 77 umol/kg, iv from 5 to 15 mins by spontaneous locomotor activity test relative to vehicle treated control; type: functional; summary of the method: as §2
# Mus musculus [7] = test: Antinociceptive activity in Harlan ICR mouse assessed as latency to heat-induced tail flicking at 77 umol/kg, iv at 20 mins relative to control; type: functional
# Mus musculus [8] = test: Hypothermic activity in Harlan ICR mouse assessed as change in rectal temperature at 77 umol/kg, iv at 30 mins; type: functional; summary of the method: as §3
# Mus musculus [9] = test: Induction of catalepsy in Harlan ICR mouse at 77 umol/kg, iv at 40 mins measured for 5 mins by ring immobility test; type: functional; summary of the method: as §4
# Mus musculus [10] = test: Locomotor activity in iv dosed Harlan ICR mouse from 5 to 15 mins by spontaneous locomotor activity test; type: functional
# Mus musculus [11] = test: Antinociceptive activity in iv dosed Harlan ICR mouse assessed as latency to heat-induced tail flicking at 20 mins; type: functional
# Summary of the method: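 Male ICR mice, 18–25 g, n = 6 per dose. Multiple doses iv by tail vein in emulphor–ethanol–saline 1:1:18. Tail-flick latency at 20 min, 10 s cutoff, expressed as %MPE.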
# Mus musculus [12] = test: Hypothermic activity in iv dosed Harlan ICR mouse assessed as change in rectal temperature at 30 mins; type: functional; details: 0.5 h
# Mus musculus [13] = test: Induction of catalepsy in iv dosed Harlan ICR mouse at 40 mins measured for 5 mins by ring immobility test; type: functional
# Mus musculus [14] = test: Locomotor activity in Harlan ICR mouse assessed as inhibition of activity level at 66 umol/kg, iv from 5 to 15 mins by spontaneous locomotor activity test relative to vehicle treated control; type: functional; summary of the method: as §2
# Mus musculus [15] = test: Locomotor activity in Harlan ICR mouse assessed as inhibition of activity level at 6.2 umol/kg, iv from 5 to 15 mins by spontaneous locomotor activity test relative to vehicle treated control; type: functional, organism-based
# Summary of the method: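 Spontaneous activity in male ICR mice (18–25 g) after one iv tail-vein probe dose in 1:1:18 emulphor–ethanol–saline. Photocell beam interruptions (16 beams per chamber) recorded over 10 min, 5–15 min after dosing. Reported as % inhibition relative to the vehicle group. n = 6 per dose.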
# Mus musculus [16] = organism: Mus musculus; test: Induction of catalepsy in mouse by ring immobility test; type: functional
# Cannabinoid receptor 1 [17] = target: T1, Cannabinoid receptor 1; test: Activation of human CB1 receptor expressed in HEK293 cells assessed as [35S]GTPgamma binding after 90 mins by liquid scintillation spectrophotometry; type: functional, cell-based
# Summary of the method: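 Membranes from HEK-293 cells stably expressing human CB1, pelleted at 50,000g and taken up in Tris-HCl pH 7.4 with MgCl2, EGTA and NaCl. 10 µg protein with BSA, 20 µM GDP, 0.1 nM [35S]GTPγS and graded test concentrations, 90 min at 30 °C. 2 µM CP55,940 run as internal standard; basal without agonist, nonspecific with 10 µM GTPγS. Filtration, then scintillation counting.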
# Chain of Cannabinoid receptor 2 (P34972 whole entry): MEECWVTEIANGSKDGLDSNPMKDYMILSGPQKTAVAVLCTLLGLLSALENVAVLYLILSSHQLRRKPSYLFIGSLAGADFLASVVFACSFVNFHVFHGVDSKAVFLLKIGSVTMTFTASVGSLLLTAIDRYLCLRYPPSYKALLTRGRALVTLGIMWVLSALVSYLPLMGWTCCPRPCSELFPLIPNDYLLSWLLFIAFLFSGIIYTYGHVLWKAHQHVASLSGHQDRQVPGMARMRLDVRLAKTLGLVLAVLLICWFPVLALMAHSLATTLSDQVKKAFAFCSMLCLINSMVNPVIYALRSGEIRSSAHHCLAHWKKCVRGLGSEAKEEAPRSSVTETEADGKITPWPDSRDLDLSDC
# T1 sequence (P21554 whole entry): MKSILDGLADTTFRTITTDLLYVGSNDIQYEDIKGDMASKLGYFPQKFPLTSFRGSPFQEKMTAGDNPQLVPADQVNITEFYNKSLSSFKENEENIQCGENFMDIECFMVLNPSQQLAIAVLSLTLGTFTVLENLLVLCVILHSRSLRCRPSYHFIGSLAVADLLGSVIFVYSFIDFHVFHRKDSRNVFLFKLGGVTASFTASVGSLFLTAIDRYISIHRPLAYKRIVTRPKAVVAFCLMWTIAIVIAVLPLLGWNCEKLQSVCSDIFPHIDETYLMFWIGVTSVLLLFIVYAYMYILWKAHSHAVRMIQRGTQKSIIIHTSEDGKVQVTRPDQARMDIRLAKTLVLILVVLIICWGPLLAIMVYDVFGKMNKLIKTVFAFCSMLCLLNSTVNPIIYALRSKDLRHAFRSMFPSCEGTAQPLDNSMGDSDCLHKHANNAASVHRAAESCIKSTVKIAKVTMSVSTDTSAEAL
Compound,pKi (Cannabinoid receptor 1 [1]),pKi (Cannabinoid receptor 2),Ratio Ki (Homo sapiens),ED50 (Mus musculus [10]) [µmol/kg],ED50 (Mus musculus [11]) [µmol/kg],ED50 (Mus musculus [12]) [µmol/kg],further results
CCCCCn1cc(C(=O)c2ccc(Br)c3ccccc23)c2ccccc21,8.92,8.96,1,,,,
CCCn1c(C)c(C(=O)c2ccc(Cl)c3ccccc23)c2ccccc21,6.73,7.66,9,,,,inhibition in vivo at 83 µmol/kg (Mus musculus [2]): 70%; Activity (Mus musculus [3]): 100%; Activity (Mus musculus [4]): -5.4%; Activity (Mus musculus [5]): 70%
CCCCCn1c(C)c(C(=O)c2cccc3cccc(Cl)c23)c2ccccc21,6.94,7.72,6.1,,,,inhibition in vivo at 77 µmol/kg (Mus musculus [6]): 84%; Activity (Mus musculus [7]): 100%; Activity (Mus musculus [8]): -5.5%; Activity (Mus musculus [9]): 86%
CCCn1c(C)c(C(=O)c2cccc3cccc(Cl)c23)c2ccccc21,< 5.00,6.76,> 57,,,,inhibition in vivo at 83 µmol/kg (Mus musculus [2]): 70%; Activity (Mus musculus [3]): 42%; Activity (Mus musculus [4]): -2.3%; Activity (Mus musculus [5]): 15%
CCCCCn1cc(C(=O)c2cccc3cccc(Br)c23)c2ccccc21,7.68,8.27,4,1.4,1.8,2.4,ED50 (Mus musculus [13]): 3.7 µmol/kg
CCCn1c(C)c(C(=O)c2cccc3cccc(I)c23)c2ccccc21,5.37,6.27,8,,,,inhibition (Mus musculus [14]): inactive
CCCCCn1cc(C(=O)c2ccc(I)c3ccccc23)c2ccccc21,8.60,8.89,2,0.3,0.45,0.19,ED50 (Mus musculus [13]): 0.38 µmol/kg
CCCCCn1c(C)c(C(=O)c2cccc3cccc(I)c23)c2ccccc21,6.28,7.89,40,,,,inhibition (Mus musculus [15]): inactive
CCCn1c(C)c(C(=O)c2cccc3ccccc23)c2ccccc21,,,,18.7,84.7,99.1,ED50 (Mus musculus [16]): 87.2 µmol/kg
CCCCCn1cc(C(=O)c2cccc3ccccc23)c2ccccc21,,,3.2,0.44,0.09,1.7,ED50 (Mus musculus [16]): 3 µmol/kg
CCCCCn1c(C)c(C(=O)c2ccc(F)c3ccccc23)c2ccccc21,7.85,8.66,6,0.38,0.48,0.54,ED50 (Mus musculus [13]): 0.99 µmol/kg
CCCn1cc(C(=O)c2ccc(Br)c3ccccc23)c2ccccc21,6.79,7.57,6,,,,inhibition in vivo at 77 µmol/kg (Mus musculus [6]): 71%; Activity (Mus musculus [7]): 75%; Activity (Mus musculus [8]): -3.9%; Activity (Mus musculus [9]): 26%
C=C1CC[C@@H]2[C@@H](C1)c1ccc(C(C)(C)CCCCCC)cc1OC2(C)C,,,,,,,Activity (Cannabinoid receptor 1 [17]): inactive
